Assay results taken from ChEMBL document CHEMBL1165966, “ppGpp analogues inhibit synthetase activity of Rel proteins from Gram-negative and Gram-positive bacteria” (Bioorg Med Chem, 2010).
Numbering of substitutions follows the chain as printed. Calls of active or inactive are those of the source. The rule behind the calls is not given here.

What was measured:
[1] = biological target: T1, Bifunctional (p)ppGpp synthase/hydrolase RelA (Streptococcus dysgalactiae subsp. equisimilis) (UniProt Q54089); experiment: Inhibition of synthetic activity of Streptococcus equisimilis RelA assessed as inhibition of (p)ppGpp accumulation at 5 to 10 mM after 5 mins
T1 sequence (whole entry): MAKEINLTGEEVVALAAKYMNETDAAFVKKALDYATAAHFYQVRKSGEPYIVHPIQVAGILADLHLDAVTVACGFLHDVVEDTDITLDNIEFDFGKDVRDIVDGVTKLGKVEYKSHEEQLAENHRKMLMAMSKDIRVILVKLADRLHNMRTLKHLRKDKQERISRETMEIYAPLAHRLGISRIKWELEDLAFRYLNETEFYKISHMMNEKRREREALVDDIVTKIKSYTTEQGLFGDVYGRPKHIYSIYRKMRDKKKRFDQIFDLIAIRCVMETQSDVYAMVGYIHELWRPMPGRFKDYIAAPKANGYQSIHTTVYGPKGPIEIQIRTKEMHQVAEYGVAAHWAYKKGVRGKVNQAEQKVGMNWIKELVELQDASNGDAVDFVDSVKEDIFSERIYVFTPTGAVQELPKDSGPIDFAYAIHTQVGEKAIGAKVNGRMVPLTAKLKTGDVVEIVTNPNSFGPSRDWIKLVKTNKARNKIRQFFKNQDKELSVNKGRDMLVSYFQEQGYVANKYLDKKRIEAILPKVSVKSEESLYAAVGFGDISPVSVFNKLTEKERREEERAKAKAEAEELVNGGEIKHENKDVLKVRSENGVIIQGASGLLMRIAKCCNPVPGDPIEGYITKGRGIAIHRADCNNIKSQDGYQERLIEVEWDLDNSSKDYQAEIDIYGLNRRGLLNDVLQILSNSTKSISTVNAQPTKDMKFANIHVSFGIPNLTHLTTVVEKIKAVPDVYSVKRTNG

[2] = biological target: T2, GTP pyrophosphokinase (Escherichia coli K-12) (UniProt P0AG20); experiment: Inhibition of synthetic activity of Escherichia coli RelA assessed as inhibition of (p)ppGpp accumulation at 5 to 10 mM after 60 mins
T2 sequence (whole entry): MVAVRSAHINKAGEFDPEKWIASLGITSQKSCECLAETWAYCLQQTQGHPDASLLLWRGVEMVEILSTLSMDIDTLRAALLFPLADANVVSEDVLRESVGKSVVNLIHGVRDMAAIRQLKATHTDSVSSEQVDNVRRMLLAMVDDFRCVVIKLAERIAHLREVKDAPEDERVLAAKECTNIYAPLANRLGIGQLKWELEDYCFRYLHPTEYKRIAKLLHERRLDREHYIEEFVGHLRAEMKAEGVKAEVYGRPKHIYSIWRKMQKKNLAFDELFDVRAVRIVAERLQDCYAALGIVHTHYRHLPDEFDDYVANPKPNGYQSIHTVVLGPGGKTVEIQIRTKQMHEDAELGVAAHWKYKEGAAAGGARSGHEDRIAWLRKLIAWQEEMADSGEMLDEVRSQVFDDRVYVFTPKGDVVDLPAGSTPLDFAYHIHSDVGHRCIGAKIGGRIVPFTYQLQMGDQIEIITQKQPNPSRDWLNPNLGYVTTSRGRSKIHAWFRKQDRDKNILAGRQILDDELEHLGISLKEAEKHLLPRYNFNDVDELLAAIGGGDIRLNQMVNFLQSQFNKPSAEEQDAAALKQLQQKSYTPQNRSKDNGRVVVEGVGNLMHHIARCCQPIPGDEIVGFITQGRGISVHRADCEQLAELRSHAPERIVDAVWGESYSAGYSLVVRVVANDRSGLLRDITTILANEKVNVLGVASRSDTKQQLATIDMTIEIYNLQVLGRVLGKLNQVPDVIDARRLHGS

[3] = biological target: T1, Bifunctional (p)ppGpp synthase/hydrolase RelA (Streptococcus dysgalactiae subsp. equisimilis); experiment: Inhibition of synthetic activity of Streptococcus equisimilis RelA assessed as inhibition of (p)ppGpp accumulation at 0.5 mM after 5 mins
[4] = biological target: T2, GTP pyrophosphokinase (Escherichia coli K-12); experiment: Inhibition of Escherichia coli RelA catalytic site at 5 mM in presence of increasing concentration of GTP
In short: (§1)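 The buffer was Tris–HCl pH 7.4 with DTT, MgCl2, KCl and (NH4)2SO4. Analogue was held at 5 mM while GTP or ATP was raised. Reactions ran 60 min at room temperature, were stopped with formic acid, and (p)ppGpp accumulation was the read-out.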

[5] = biological target: T2, GTP pyrophosphokinase (Escherichia coli K-12); experiment: Inhibition of Escherichia coli RelA catalytic site at 5 mM in presence of increasing concentration of ATP; in short: as §1
[6] = biological target: T2, GTP pyrophosphokinase (Escherichia coli K-12); experiment: Inhibition of Escherichia coli RelA dissociation from L11 mutated ribosome assessed as increase in bound protein at 1 to 10 mM after 4 hrs by chemiluminescence assay relative to control
In short: (§2)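 Ribosomes were isolated through a 40% sucrose cushion from E. coli grown in LB at 37 °C. RelA plus ribosomes and analogue at 1–10 mM were centrifuged 4 h at 32,000 rpm, 4 °C, and split into soluble and ribosomal fractions. Ribosomal fractions were run on 12% SDS-PAGE, blotted to PVDF and probed with anti-His antibody (1:10,000).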

Escherichia coli = experiment: Inhibition of synthetic activity of Escherichia coli RelA C638F mutant at 1 to 10 mM
In short: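 Analogue was added at 1, 5 or 10 mM in duplicate lanes. The buffer was Tris–HCl pH 7.4 containing DTT, MgCl2, KCl and (NH4)2SO4. Reactions ran at room temperature and were stopped with formic acid.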

[7] = biological target: T2, GTP pyrophosphokinase (Escherichia coli K-12); experiment: Inhibition of synthetic activity of Escherichia coli RelA assessed as inhibition of (p)ppGpp accumulation at > 1 mM after 60 mins
[8] = tested on: T3, GTP pyrophosphokinase (Escherichia coli K-12), P0AG20 [G251E]; experiment: Inhibition of Escherichia coli RelA G251E mutant dissociation from ribosome at 1 to 10 mM after 4 hrs by chemiluminescence assay; in short: as §2
T3 sequence (whole entry): T2 sequence (whole entry) with G251E

[9] = biological target: T1, Bifunctional (p)ppGpp synthase/hydrolase RelA (Streptococcus dysgalactiae subsp. equisimilis); experiment: Inhibition of Streptococcus equisimilis RelA catalytic site at 5 mM in presence of increasing concentration of ATP
[10] = biological target: T2, GTP pyrophosphokinase (Escherichia coli K-12); experiment: Inhibition of Escherichia coli RelA dissociation from ribosome assessed as increase in bound protein at 1 to 10 mM after 4 hrs by chemiluminescence assay relative to control; in short: as §2
[11] = biological target: T1, Bifunctional (p)ppGpp synthase/hydrolase RelA (Streptococcus dysgalactiae subsp. equisimilis); experiment: Inhibition of Streptococcus equisimilis RelA catalytic site at 5 mM in presence of increasing concentration of GTP
[12] = biological target: T2, GTP pyrophosphokinase (Escherichia coli K-12); experiment: Inhibition of synthetic activity of Escherichia coli RelA assessed as inhibition of (p)ppGpp accumulation at 0.1 to 0.5 mM after 60 mins

inhibition [1]	inhibition [2]	Structure (SMILES)	further results
Active	Active	CC1(C)O[C@@H]2[C@H](O1)[C@@H](COP(=O)(O)CP(=O)(O)O)O[C@H]2n1cnc2c(=O)[nH]c(N)nc21	–
Active	Active	Nc1nc2c(ncn2[C@@H]2O[C@H](COP(=O)(O)CP(=O)(O)O)[C@@H](OP(=O)(O)CP(=O)(O)O)[C@H]2O)c(=O)[nH]1	–

More lines, now with the values behind:

Structure (SMILES)	inhibition [1]	inhibition [2]	further results
Nc1nc2c(ncn2[C@@H]2O[C@H](COP(=O)(O)CP(=O)(O)O)[C@@H](O)[C@H]2O)c(=O)[nH]1	Active	Active	–
Nc1nc2c(ncn2[C@H]2C[C@H](OP(=O)(O)CP(=O)(O)O)[C@@H](CO)O2)c(=O)[nH]1	Active	Active	–
CC(C)C(=O)Nc1nc2c(ncn2[C@@H]2O[C@H](COP(=O)(O)CP(=O)(O)O)[C@@H](OP(=O)(O)CP(=O)(O)O)[C@H]2O[Si](C)(C)C(C)(C)C)c(=O)[nH]1	Active	Active	–
Nc1nc2c(ncn2[C@H]2C[C@H](OP(=O)(O)CP(=O)(O)O)[C@@H](COP(=O)(O)CP(=O)(O)O)O2)c(=O)[nH]1	Active	Active	inhibition [3]: > 50%; inhibition [4]: inactive; inhibition [5]: Active; inhibition [6]: inactive; inhibition (Escherichia coli): Active; inhibition [7]: > 50%; inhibition [8]: inactive; inhibition [9]: Active; fold change (FC) [10]: 3; inhibition [11]: inactive; inhibition [12]: inactive
CC(C)C(=O)Nc1nc2c(ncn2[C@@H]2O[C@H](COP(=O)(O)CP(=O)(O)O)[C@@H](OP(=O)(O)CP(=O)(O)O)[C@H]2O)c(=O)[nH]1	Active	Active	–
